Experiment [1] has as its target Mast/stem cell growth factor receptor Kit (Homo sapiens, UniProt P10721, D816V). Briefly: Inhibitory concentration against c-Kit D816V type expressed in recombinant baculovirus. The method in brief: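 Recombinant c-Kit D816V expressed in baculovirus-infected High Five cells (MOI 10, harvested 90 h), purified by ion exchange then Ni affinity chromatography. ELISA on poly-Glu/Tyr (1:4)-coated wells; 10 nM final enzyme in 10 mM MgCl2, 1 mM MnCl2, 1 mM vanadate, 20 mM HEPES pH 7.3, BSA; 15 min at 25 °C, EDTA stop. Anti-phosphotyrosine-HRP detection, OPD, absorbance 492 nm; IC50 from inhibition.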

Experiment [2] has as its target Mast/stem cell growth factor receptor Kit (Homo sapiens, UniProt P10721). Briefly: Inhibitory concentration against c-Kit wild type expressed in recombinant baculovirus.
Experiment [3] deals with Fibroblast growth factor receptor 3 (Homo sapiens, UniProt P22607). The experiment is described as follows: Inhibitory activity against Fibroblast growth factor receptor 3. The method in brief: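 Commercially supplied FGFR3 enzyme. Value is the IC50 for inhibition of kinase activity.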

pIC50: −log10 of the molar value.

Chain of Fibroblast growth factor receptor 3 (P22607 whole entry): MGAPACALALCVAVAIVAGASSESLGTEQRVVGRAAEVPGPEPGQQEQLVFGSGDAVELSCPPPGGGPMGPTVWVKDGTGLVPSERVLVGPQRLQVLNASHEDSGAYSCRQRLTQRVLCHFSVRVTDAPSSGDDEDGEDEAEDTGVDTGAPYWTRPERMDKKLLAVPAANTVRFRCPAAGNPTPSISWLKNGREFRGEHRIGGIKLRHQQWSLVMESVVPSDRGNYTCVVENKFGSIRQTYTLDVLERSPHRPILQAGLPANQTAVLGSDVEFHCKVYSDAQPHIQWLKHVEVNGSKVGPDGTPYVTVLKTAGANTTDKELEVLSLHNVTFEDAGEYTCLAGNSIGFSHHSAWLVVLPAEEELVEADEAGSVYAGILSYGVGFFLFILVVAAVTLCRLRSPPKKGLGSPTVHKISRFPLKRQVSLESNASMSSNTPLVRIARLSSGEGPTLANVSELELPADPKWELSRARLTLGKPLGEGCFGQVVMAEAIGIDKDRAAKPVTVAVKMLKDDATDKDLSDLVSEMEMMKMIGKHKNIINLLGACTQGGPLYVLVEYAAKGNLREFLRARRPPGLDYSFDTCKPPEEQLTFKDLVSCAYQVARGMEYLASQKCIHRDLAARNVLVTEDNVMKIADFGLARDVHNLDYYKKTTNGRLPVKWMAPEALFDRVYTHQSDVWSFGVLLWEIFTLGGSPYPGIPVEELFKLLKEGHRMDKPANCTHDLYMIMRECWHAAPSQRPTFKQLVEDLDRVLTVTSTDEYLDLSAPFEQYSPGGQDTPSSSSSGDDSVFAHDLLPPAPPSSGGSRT
Chain of Mast/stem cell growth factor receptor Kit (Homo sapiens, UniProt P10721) (P10721 whole entry): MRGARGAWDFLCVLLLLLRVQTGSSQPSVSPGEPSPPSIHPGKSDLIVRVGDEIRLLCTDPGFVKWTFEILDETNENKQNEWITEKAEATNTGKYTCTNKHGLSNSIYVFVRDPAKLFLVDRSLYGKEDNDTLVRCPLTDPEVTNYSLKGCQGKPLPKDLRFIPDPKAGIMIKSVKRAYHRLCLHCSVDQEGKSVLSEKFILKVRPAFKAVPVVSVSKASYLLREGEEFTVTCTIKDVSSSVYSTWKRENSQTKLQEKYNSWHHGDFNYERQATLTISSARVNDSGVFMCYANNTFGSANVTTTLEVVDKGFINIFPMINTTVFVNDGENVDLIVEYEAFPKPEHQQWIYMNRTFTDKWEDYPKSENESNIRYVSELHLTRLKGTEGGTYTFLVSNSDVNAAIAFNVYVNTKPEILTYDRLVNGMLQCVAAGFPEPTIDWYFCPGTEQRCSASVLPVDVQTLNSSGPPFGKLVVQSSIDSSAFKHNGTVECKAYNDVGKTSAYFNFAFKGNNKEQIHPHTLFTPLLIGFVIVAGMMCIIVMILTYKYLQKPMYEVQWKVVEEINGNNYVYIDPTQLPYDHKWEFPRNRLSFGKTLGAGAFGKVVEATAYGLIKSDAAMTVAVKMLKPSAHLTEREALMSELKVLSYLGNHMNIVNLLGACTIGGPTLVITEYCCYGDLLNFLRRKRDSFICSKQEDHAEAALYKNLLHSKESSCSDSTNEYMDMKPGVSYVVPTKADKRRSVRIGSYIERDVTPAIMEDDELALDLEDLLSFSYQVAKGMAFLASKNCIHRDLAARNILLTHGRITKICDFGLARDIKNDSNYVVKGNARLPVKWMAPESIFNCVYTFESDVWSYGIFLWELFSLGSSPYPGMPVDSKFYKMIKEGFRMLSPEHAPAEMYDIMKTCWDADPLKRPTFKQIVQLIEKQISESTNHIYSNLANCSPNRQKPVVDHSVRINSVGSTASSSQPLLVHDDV
Chain of Mast/stem cell growth factor receptor Kit (Homo sapiens, UniProt P10721, D816V) (P10721 26-976 D816V limits assumed): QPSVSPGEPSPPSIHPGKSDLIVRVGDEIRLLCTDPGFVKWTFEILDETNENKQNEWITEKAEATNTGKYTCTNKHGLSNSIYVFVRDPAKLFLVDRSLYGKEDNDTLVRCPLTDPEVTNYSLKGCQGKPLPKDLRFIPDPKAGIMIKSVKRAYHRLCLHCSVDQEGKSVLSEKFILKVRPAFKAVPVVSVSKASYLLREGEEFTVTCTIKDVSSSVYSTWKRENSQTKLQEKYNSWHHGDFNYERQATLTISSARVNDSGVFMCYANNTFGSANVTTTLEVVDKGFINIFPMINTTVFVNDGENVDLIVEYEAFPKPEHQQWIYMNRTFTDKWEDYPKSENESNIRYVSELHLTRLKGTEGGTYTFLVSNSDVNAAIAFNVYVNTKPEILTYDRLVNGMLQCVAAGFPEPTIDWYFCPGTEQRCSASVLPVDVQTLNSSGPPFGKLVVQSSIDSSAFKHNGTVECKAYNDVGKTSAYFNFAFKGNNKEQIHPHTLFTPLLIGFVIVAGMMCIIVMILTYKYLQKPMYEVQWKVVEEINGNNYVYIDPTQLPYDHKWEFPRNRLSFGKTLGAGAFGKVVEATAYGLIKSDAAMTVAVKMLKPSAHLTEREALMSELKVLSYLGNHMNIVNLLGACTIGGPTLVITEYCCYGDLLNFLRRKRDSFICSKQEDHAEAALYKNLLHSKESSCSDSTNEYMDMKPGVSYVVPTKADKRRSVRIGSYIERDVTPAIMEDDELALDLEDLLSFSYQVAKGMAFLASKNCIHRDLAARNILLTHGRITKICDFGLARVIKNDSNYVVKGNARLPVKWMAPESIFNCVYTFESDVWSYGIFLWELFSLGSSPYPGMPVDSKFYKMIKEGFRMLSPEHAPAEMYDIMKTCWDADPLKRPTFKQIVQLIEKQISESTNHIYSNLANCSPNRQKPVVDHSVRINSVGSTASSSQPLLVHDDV

What is called pIC50 is the IC50 on a negative log10 scale, so that one unit is a factor of ten. On to `Cc1c2cc[n+](C)cc2c(C)c2c1[nH]c1ccc(O)cc12`, for which the pIC50 in experiment [1] was 6.40; in experiment [2], 6.40; in experiment [3], 6.30.
Regarding `Cc1c2ccncc2c(C)c2c1[nH]c1ccc(Br)cc12`, the pIC50 in experiment [1] and in experiment [2] was < 5.00 in each case.
As for `CCN(CC)CC[n+]1ccc2c(C)c3[nH]c4ccc(O)cc4c3c(C)c2c1`, the pIC50 in experiment [1] is 6.52; in experiment [2] it was 6.35.
As for `CCN(CC)CCCNc1nccc2c(C)c3[nH]c4ncccc4c3cc12`, the pIC50 in experiment [1] is 5.72; in experiment [2], 5.64.
As to `COc1ccc2[nH]c3c(C)c4ccncc4c(C)c3c2c1`, the values for the pIC50 in experiment [1] and in experiment [2] were 6.22 and 6.10, respectively.
For `Cc1c2ccncc2c(C)c2c1[nH]c1ccc(O)cc12`, the negative logarithm of the IC50 (pIC50) in experiment [1], in experiment [2] and in experiment [3] was 6.40 throughout.
For the compound `CCN(CC)CCCNc1nccc2c(C)c3[nH]c4ccc(OC)cc4c3cc12`, the results for the negative logarithm of the IC50 (pIC50) in experiment [1] and in experiment [2] were 5.70 and 5.60, respectively.
For `CCN(CC)CCCNc1nccc2c(C)c3[nH]c4ccc(O)cc4c3c(C)c12` the same measures were 5.92 and 5.85.
For the compound `CCN(CC)CCCNc1nccc2c(C)c3c(c(C)c12)c1cc(O)ccc1n3C`, the pIC50 in experiment [1] was 5.44; in experiment [2], 5.60; in experiment [3], 5.85.
For `Cc1c2ccncc2c(C)c2c1[nH]c1ccccc12` [ELLIPTECINE], the negative-log IC50 (pIC50) in experiment [1] and in experiment [2] was < 5.00 in each case.

For the origin of these results see ChEMBL document CHEMBL1141098, “Molecular modeling of wild-type and D816V c-Kit inhibition based on ATP-competitive binding of ellipticine derivatives to tyrosine kinases” (J Med Chem, 2005).
